Assay outcomes (PubChem)
SUMO1-SIM PPI – modulators of SUMO1 protein-protein interactions, primary screen, biochemical, uHTS; SUMO1 binding to a labelled peptide, TR-FRET, 1 h; inhibition, % at 20 µM; 0.33% of 360,000 active; Small ubiquitin-related modifier 1 (Homo sapiens), P63165; in the data active = inhibition above about 37%
Target sequence (P63165 whole entry, looked up): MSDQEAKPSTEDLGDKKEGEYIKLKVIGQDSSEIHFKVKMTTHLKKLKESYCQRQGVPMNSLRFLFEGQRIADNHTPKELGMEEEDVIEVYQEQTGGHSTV
DNMT1 block – human DNMT1 methyltransferase inhibitors, primary screen, biochemical, molecular beacon, fluorescence, HinP1I cleavage, uHTS. 0.83% of 360,000 active. inhibition (reported as % activation of signal), % at 10 µM. DNA (cytosine-5)-methyltransferase 1 (Homo sapiens), P26358. AID 588458, 2011; in the data active = inhibition above about 50%
Scp-1 inhibitor – Scp-1 phosphatase inhibitors, primary screen, biochemical, colorimetric, uHTS; Recombinant Scp1, phosphopeptide, malachite green phosphate absorbance; inhibition, % at 20 µM; 0.88% of 340,000 active; Carboxy-terminal domain RNA polymerase II polypeptide A small phosphatase 1 (Homo …;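 active = inhibition above about 50% at 20 µM, limit read from the data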;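 also: plate controls were DMSO wells with enzyme for no effect and wells lacking enzyme for full effect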
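Test system – truncated SCP-1 phosphatase (76-261aa) · Reagent – Phosphorylated 17-residue peptide substrate · Incubation – 45 min room-temperature reaction, 5 min colour, 30 min stabiliser · Detection – colorimetric phosphate reagent with accelerator and stabiliser, absorbance at 630 nm · Measure – % inhibition at 20 µM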
LMPTP inh – LMPTP phosphatase inhibitors, primary screen, biochemical, fluorescence intensity, uHTS. recombinant LMPTP-A, OMFP fluorogenic substrate. AID 651560, 2012. Low molecular weight phosphotyrosine protein phosphatase (Homo sapiens), P24666. inhibition, % at 20 µM. 0.22% of 360,000 active;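 active = compounds that cut the enzyme signal by at least half of the control window in the single-dose screen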;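 also: plate controls were DMSO wells with enzyme plus substrate for no effect and substrate without enzyme for full effect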
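Test system: LMPTP-A phosphatase enzyme. Amount: LMPTP-A at 0.625 nM final in the reaction. Reagent: OMFP substrate, 400 µM final. Times: 50 min at room temperature. Signal: endpoint fluorescence intensity from OMFP dephosphorylation. Read-out basis: % inhibition. Benchmarks: no-enzyme and uninhibited controls.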
STEP block – STEP phosphatase inhibitors, primary screen, biochemical, fluorescence intensity, uHTS; Tyrosine-protein phosphatase non-receptor type 5 (Homo sapiens), P54829; recombinant STEP, OMFP fluorogenic substrate; inhibition, % at 20 µM; 0.25% of 360,000 active;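 active = inhibition at 20 µM, scaled per plate between control wells, above about 37%, limit read from the data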;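 also: 0% = DMSO with enzyme and substrate and 100% = substrate only without enzyme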
Target sequence (P54829 whole entry, looked up): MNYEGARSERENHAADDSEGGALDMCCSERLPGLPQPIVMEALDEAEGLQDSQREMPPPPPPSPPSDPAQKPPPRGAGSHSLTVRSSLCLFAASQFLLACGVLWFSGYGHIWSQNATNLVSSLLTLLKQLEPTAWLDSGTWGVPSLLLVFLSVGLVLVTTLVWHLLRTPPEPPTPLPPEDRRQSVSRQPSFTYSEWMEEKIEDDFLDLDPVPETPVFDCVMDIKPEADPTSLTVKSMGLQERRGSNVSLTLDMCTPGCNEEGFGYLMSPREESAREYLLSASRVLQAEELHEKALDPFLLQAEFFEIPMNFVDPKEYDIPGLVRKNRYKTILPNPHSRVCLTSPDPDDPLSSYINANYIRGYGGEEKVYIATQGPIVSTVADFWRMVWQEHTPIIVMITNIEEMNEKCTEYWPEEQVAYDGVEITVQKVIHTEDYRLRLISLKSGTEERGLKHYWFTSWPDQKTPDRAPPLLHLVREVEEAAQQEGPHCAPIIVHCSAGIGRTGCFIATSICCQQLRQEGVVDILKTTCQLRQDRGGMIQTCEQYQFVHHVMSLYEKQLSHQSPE
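Material: STEP (striatal-enriched tyrosine phosphatase) enzyme, cell-free; Compound dosing: 20 µM single dose in 1% DMSO; Technique: fluorescence read at 480 nm ex / 540 nm em; Times: reaction 20 min, ambient temperature; Medium: 50 mM Bis-Tris pH 6.0 with 2.5 mM DTT and 0.005% Tween 20; Also added: OMFP at 25 µM.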
Scp1 confirm – Scp-1 phosphatase inhibitors, retest, confirmation, biochemical, colorimetric, single concentration; shares compounds with Scp-1 inhibitor; recombinant SCP-1 catalytic domain, phosphate release, malachite green absorbance; inhibition, % at 20 µM; 61% of 2,500 active;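 also: plate controls were DMSO with enzyme for no effect and buffer wells lacking enzyme for full effect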
MG interference – colorimetric readout interference by compounds, confirmation, artefact control for Scp-1 inhibitor project, biochemical, single concentration; apparent inhibition (interference), % at 20 µM; Colorimetric interference counterscreen, malachite green absorbance 630 nm; 2,500 tested, under 10 active; shares compounds with Scp-1 inhibitor;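 also: compounds added after enzyme reaction finished so only phosphate colour detection is probed; plate controls were DMSO wells with completed Scp-1 reaction for no effect and substrate wells lacking enzyme for full effect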
Scp-1 Tm shift – Scp-1 binding by thermal shift, confirmation, orthogonal assay for Scp-1 inhibitor project, biophysical, differential scanning fluorimetry; shares compounds with Scp-1 inhibitor; Recombinant SCP1, Sypro Orange thermal shift Tm; thermal shift relative to vanadate control, % at 40 µM; 25% of 1,500 active; AID 540329, 2011;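 active = substances whose mean melting-temperature shift, as a percentage of the reference inhibitor's shift, reaches about 5.3%, limit read from the data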;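 also: 0% = Tm of DMSO wells and 100% = Tm with sodium orthovanadate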
An asterisk follows results filed as active; . = no result given; ! = not active in a repeat. This is a sample that favours compounds with a hit; in the whole collection about 1.7% have one here.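 The calls were made as follows, unless noted: active = inhibition of at least 30% at 20 µM; inactive = the rest.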

SMILES	SUMO1-SIM PPI	DNMT1 block	Scp-1 inhibitor	LMPTP inh	STEP block	Scp1 confirm	MG interference	Scp-1 Tm shift
CCc1ccc(OCc2cccc(C(=O)N/N=C\c3cnn(C)c3C)c2)cc1	7	15	66*	14	4	78*	-4	-6
CCOC(=O)[C@@H]1[C@H]2COc3cc(OC)ccc3[C@@H]2N2C(=O)N(c3ccc(Br)cc3)C(=O)[C@]12C	1	1	53*	3	1	-24	-13	.
CCOC(=O)c1cccc(Nc2nc(-c3cccnc3)nc3ccccc23)c1	2	-16	-7	5	0	.	.	.
c1ccc2[nH]c(-c3ccnc4ccccc34)nc2c1	-15	-2	100*!	-1	2	79*	-20	-13
CC(=O)Nc1ccc(/C(C)=N/NC(=O)c2ccc(COc3ccccc3Cl)o2)cc1	21	21	104*	3	24	65*	-7	-26
O=c1c2ccccc2oc2nc(-c3ccco3)n(Cc3ccccc3)c(=O)c12	-18	8	50*	2	2	56*	-1	-1
N=C1/C(=C\c2ccc(OC(=O)c3ccc(F)cc3)cc2)C(=O)N=C2SC(N3CCOCC3)=NN12	-3	8	66*	1	2	56*	-2	1
COc1cc2c(cc1NC(=O)c1ccc(C)c([N+](=O)[O-])c1)oc1ccccc12	-2	14	-3	0	0	.	.	.
COc1ccc(CN(C)C(=O)C(Cc2ccccc2)NC(=O)c2ccccc2)c(OC)c1 (stereo unspecified)	-1	2	6	3	3	.	.	.
O=C(Cn1ncc(Cl)c(Cl)c1=O)NC1CCS(=O)(=O)C1 (stereo unspecified)	8	4	88*	0	1	69*	-8	-11
Cc1ccc(Cl)cc1N1CCN(c2cccc[n+]2C)CC1	1	9	99*	0	-2	-4	-8	.
CCCCN1/C(=C/c2ccc3ccccc3[n+]2CC)Sc2ccccc21	-55	16	7	7	0	.	.	.
CC(C)NC(=O)Nc1ccc2c(c1)C(=O)N([C@H](C)CO)C[C@H](C)[C@@H](CN(C)C(=O)NC(C)C)O2	3	-3	56*	0	1	19	1	.
Cc1ccc(Cc2c(C3CCCCC3)nc3ccc(Cl)cn23)cc1	2	8	.	1	-1	.	.	.
Cn1nccc1C(=O)N1CCCC(N2CCN(c3cccc(C(F)(F)F)c3)CC2)C1 (stereo unspecified)	0	1	.	2	-1	.	.	.
O=C(CN1C(=O)/C(=C2/SC(=S)N(CCS(=O)(=O)O)C2=O)c2ccccc21)Nc1cccc(C(F)(F)F)c1	14	21	84*	5	5	85*	-15	885*
CCSc1nnc(NC(=O)C2CC=CCC2C(=O)O)s1 (stereo unspecified)	5	27	87*	0	12	53*	-8	-5
CCc1ccccc1NC(=O)CCS(=O)(=O)c1ccc(Br)cc1	10	36	50	1	10	.	.	.
COCCN1C(=O)/C(=C2/C(=O)N(CC(=O)Nc3ccccc3Cl)c3ccccc32)SC1=S	-7	-2	-5	5	8	.	.	.
CCOc1cc(/C=N/N=C2/NC(=O)C(CC(=O)O)S2)ccc1OCc1ccccc1Cl (stereo unspecified)	-3	1	75*	1	8	64*	-17	-17
Cc1c(CC(=O)O)c(=O)oc2c(C)c(OCc3ccc(F)cc3F)ccc12	0	1	28	1	4	.	.	.
N#CCC1(O)C(=O)N(Cc2ccccc2)c2ccccc21 (stereo unspecified)	-2	.	.	-2	.	.	.	.
COc1ccc(S(=O)(=O)NC(=O)C2(C)CCN2C(=O)Cc2cccc3ccccc23)cc1 (stereo unspecified)	-3	4	.	-2	1	.	.	.
O=C(Nc1ccc(N2CCCCC2)cc1)c1ccc(F)cc1F	4	-3	-4	-2	3	.	.	.
COc1ccccc1NS(=O)(=O)c1ccc2[nH]c(=S)oc2c1	12	7	59*	1	-5	-7	-12	.
SMILES	SUMO1-SIM PPI	DNMT1 block	Scp-1 inhibitor	LMPTP inh	STEP block	Scp1 confirm	MG interference	Scp-1 Tm shift
C[N+]1(CC(=O)OCCCc2ccccc2)CCOCC1	-1	2	100*	-2	-5	80*	-17	-10
COc1ccccc1Nc1nc(-c2ccc3c(c2)NC(=O)CO3)cs1	-6	-22	1	48	-1	.	.	.
COc1ccc(COC(=O)C2CCN(S(=O)(=O)c3ccc(C)cc3)CC2)cc1	1	1	-12	0	-2	.	.	.
O=C(N/N=C/c1cn(-c2cccs2)nc1-c1ccccc1)c1ccccc1O	18	-18	72*	4	0	27	-24	.
O=C(CSc1nnc(CNC(=O)c2c(F)cccc2F)o1)NCc1ccc2c(c1)OCO2	0	7	.	-1	-1	.	.	.
COc1ccc(NC(=O)Nc2ccc3c(c2)C(=O)N([C@H](C)CO)C[C@H](C)[C@@H](CN(C)C(=O)Nc2ccccc2)O3)cc1	10	4	71*	-1	-4	8	-10	.
O=[N+]([O-])c1cc([N+](=O)[O-])c2cc3ccccc3nc2c1	4	2	4	4	4	.	.	.
COc1cccc(OCc2cc(C(=O)N(C)CCOc3ccc(C)cc3)no2)c1	-1	-1	55*	4	4	-19	-22	.
Cc1cc(Cl)ccc1OCC(=O)OC(C)C(=O)N(C)C (stereo unspecified)	0	24	55*	2	5	46*	-12	-18
O=C(Nc1ccc(O)c(-c2nc3ccccc3s2)c1)c1cc(=O)c2ccccc2o1	6	31	80*	52*	38	68*	-14	2
CCOC(=O)c1c(C)[nH]c(C)c1S(=O)(=O)NCC1CCN(Cc2ccccc2OC)CC1	-3	2	-5	0	-2	.	.	.
CC(C)(CNC(=O)c1cc2c(s1)CCCC2)N1CCOCC1	3	1	8	0	-2	.	.	.
N/C(=N\NC(=O)c1cccc(F)c1)c1cc2ccccc2oc1=O	-24	3	53*	0	13	72*	-17	-2
